“Also recorded” adds a separate entry of the source. Where no end group is shown, it is not given here.
Legend:
DnaK = conditions: 2001, cited from earlier work; for binding by bacterial DnaK related to uptake and killing: ref Kragol et al.
Candida albicans = conditions: cited from earlier work
C. albicans Ssa2p = conditions: ref Li et al., 2006; cited from earlier work
human tissues = conditions: discussion statement without its own reference; cited from earlier work
[1] = ref Li et al., 2006; cited from earlier work
C. albicans [2] = test: Hst 5 translocation assay; type: cell-based, Candida albicans
Outline: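 Early log-phase cells (1 × 10^8) were washed twice and suspended in 1 ml 10 mM NaPB, then given biotinylated Hst 5 (15 μM final) for 30 min at room temperature. Washed cells were pelleted at 3 300 g, 4°C, glass-bead disrupted and spun 15 700 g, 10 min. Cytosolic protein (10 μg) was separated by 16% Tricine SDS-PAGE, blotted with streptavidin-HRP, detected by ECL and quantified densitometrically. Means ± standard errors of triplicate independent assays.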

yeast cells = conditions: ref Koshlukova et al., 2000; Vylkova et al., 2007; cited from earlier work
rSsa2p [3] = biological target: T1, rSsa2p (Candida albicans, UniProt P46587); test: FPLC gel filtration determination of dissociation constants; type: binding
C. albicans [4] = test: Candidacidal assay of Hst 5; type: cell-based, Candida albicans
Outline: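 Strains (integrated at RP10 in ssa2Δ background) grown overnight in YPD with uridine 50 μg ml−1 at 30°C, washed twice in 10 mM NaPB, resuspended to 10^6 cells ml−1. Exposed to 15 μM Hst 5, 1 h, 30°C, 250 r.p.m. Diluted, 500 cells plated on YPD agar, 48 h room temperature. Percent death versus buffer-only cells. Three independent transformants per mutant; each assay repeated ≥3 times.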

rSsa2p [5] = biological target: T1, rSsa2p; test: Limited thermolysin proteolysis of cross-linked rSsa2p–BHst 5 complexes; type: binding; conditions: thermolysin 5 μg ml^−1, 30°C, 1 h; silver-stained 15% SDS-PAGE

T1 sequence (P46587 whole entry): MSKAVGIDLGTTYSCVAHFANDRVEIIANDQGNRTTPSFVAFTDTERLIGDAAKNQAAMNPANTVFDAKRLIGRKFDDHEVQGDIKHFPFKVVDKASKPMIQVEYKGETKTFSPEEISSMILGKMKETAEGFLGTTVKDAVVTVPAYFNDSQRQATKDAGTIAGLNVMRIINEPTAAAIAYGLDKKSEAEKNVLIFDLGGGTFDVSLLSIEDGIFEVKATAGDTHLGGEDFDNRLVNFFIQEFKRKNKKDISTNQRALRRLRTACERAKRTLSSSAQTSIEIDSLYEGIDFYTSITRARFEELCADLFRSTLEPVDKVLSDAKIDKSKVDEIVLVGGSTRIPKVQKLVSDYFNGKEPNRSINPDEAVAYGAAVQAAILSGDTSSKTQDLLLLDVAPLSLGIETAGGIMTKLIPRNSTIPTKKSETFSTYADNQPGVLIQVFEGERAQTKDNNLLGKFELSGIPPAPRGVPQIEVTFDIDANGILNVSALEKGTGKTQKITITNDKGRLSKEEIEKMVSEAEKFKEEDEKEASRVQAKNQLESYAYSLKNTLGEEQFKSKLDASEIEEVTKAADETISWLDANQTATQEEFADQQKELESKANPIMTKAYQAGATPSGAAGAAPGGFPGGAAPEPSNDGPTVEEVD

## pyrrhocoricin: cationic antimicrobial peptide (VDKGSYLPRPTPPRPIYNRN; ends and bridges not checked; UniProt P37362 1-20, looked up)
DnaK
  binding by bacterial DnaK related to uptake and killing: shown to be related to their intracellular uptake and killing functions
DnaK; ref Otvos et al., 2000, Kragol et al.
  probable interaction site on DnaK: C-terminal variable region of the lid domain outside the conventional peptide binding region

## human β defensin 2
Candida albicans; ref Vylkova et al., 2006
  killing of candidal cells via uptake mechanism involving Ssa proteins: can kill candidal cells

## drosocin: cationic antimicrobial peptide (GKPRPYSPRPTSHPRPIRV; ends and bridges not checked; UniProt P36193 22-40, looked up)
DnaK
  binding by bacterial DnaK related to uptake and killing: shown to be related to their intracellular uptake and killing functions

## C[C@H](NC(=O)[C@H](Cc1cnc[nH]1)NC(=O)[C@H](CO)NC(=O)[C@@H](N)CC(=O)O)C(=O)N[C@@H](CCCCN)C(=O)N[C@@H](CCCNC(=N)N)C(=O)N[C@@H](Cc1cnc[nH]1)C(=O)N[C@@H](Cc1cnc[nH]1)C(=O)NCC(=O)N[C@@H](Cc1ccc(O)cc1)C(=O)N[C@@H](CCCCN)C(=O)N[C@@H](CCCNC(=N)N)C(=O)N[C@@H](CCCCN)C(=O)N[C@@H](Cc1ccccc1)C(=O)N[C@@H](Cc1cnc[nH]1)C(=O)N[C@@H](CCC(=O)O)C(=O)N[C@@H](CCCCN)C(=O)N[C@@H](Cc1cnc[nH]1)C(=O)N[C@@H](Cc1cnc[nH]1)C(=O)N[C@@H](CO)C(=O)N[C@@H](Cc1cnc[nH]1)C(=O)N[C@@H](CCCNC(=N)N)C(=O)NCC(=O)N[C@@H](Cc1ccc(O)cc1)C(=O)O [Hst 5, Histatin 5]
C. albicans Ssa2p
  association with Ssa2p compared with Ssa1p: stronger association
Human tissues
  toxicity to human tissues: without being toxic to human tissues
[1]
  self-aggregation: high propensity for self-aggregation
C. albicans [2]; BHst 5 15 μM, NaPB, room temperature
  time course of translocation: Translocation happens very rapidly following only 5 min incubation; also recorded: the majority of Hst 5 is translocated intracellularly after 30 min
C. albicans [2]; P1 mutant Ssa2(150−156A3) as printed, BHst 5 15 μM
  reduction in Hst 5 translocation, Ssa2 150−156 mutant strain: approximately 20%
C. albicans [2]; T2 mutant with defective cell wall secretion of Ssa2p, BHst 5 15 μM
  intracellular translocation, Ssa2(334−338A3) strain: reduced Hst 5 translocation and killing to levels of the ssa2Δ knockout
C. albicans [2]; downstream T1 mutant, BHst 5 15 μM
  intracellular translocation, Ssa2(131−135A3) strain: reduced, but did not prevent Hst 5 killing and intracellular uptake
C. albicans [2]; spot 32 region, data not shown
  effect of mutations within Ssa2(342–355) on translocation: did not alter Hst 5 killing or translocation
C. albicans [2]; ssa2Δ
  uptake in Ssa2p deletion mutants: reduced but measurable uptake
Yeast cells
  selective leakage of intracellular ions and ATP: induces selective leakage of intracellular ions and ATP from yeast cells
rSsa2p [3]; gel filtration with ATP or ADP
  competition for nucleotide binding sites in Ssa2p: does not compete for nucleotide binding sites in Ssa2p
rSsa2p [3]; presence of nucleotides, gel filtration
  fold improvement of binding affinity by nucleotides: 10 -fold
C. albicans [4]; P1 mutant Ssa2(150−156A3) as printed, 15 μM Hst 5, 1 h at 30°C
  reduction in cellular killing, Ssa2 150−156 mutant strain: approximately 20%
C. albicans [4]; P1 mutant, result in words, 15 μM Hst 5, 1 h at 30°C
  loss of killing function, Ssa2(150−156A4) strain: mild to moderate loss of function
C. albicans [4]; T2 mutant with defective cell wall secretion of Ssa2p, 15 μM Hst 5, 1 h at 30°C
  killing, Ssa2(334−338A3) strain: reduced Hst 5 translocation and killing to levels of the ssa2Δ knockout; also recorded: significant loss of cytotoxic and transport functions
C. albicans [4]; downstream T1 mutant, 15 μM Hst 5, 1 h at 30°C
  killing, Ssa2(131−135A3) strain: reduced, but did not prevent Hst 5 killing and intracellular uptake; also recorded: mild to moderate loss of function
C. albicans [4]; spot 32 region, data not shown
  effect of mutations within Ssa2(342–355) on killing: did not alter Hst 5 killing or translocation
rSsa2p [5]
  effect of binding on thermolysin digestion sites of rSsa2p: substantially alters available thermolysin digestion sites exposed for enzymatic cleavage
Candida albicans; SSA1 knockout, ref Li et al., 2006
  resistance of SSA1 knockouts to Hst 5: only mildly resistant
Candida albicans; SSA2 deletion, ref Li et al., 2006
  intracellular uptake and killing in C. albicans SSA2 deletion mutants: significantly reduced
Candida albicans; associated with oral candidiasis, background statement without its own reference
  fungicidal activity for Candida albicans and other fungal pathogens: strongly fungicidal
Candida albicans; pre-treatment of cells, ref Zhu et al., 2006
  inhibition of Hst 5 killing by drugs blocking endocytosis: inhibited by pre-treatment of cells with drugs blocking endocytosis
Candida albicans; ref Dong et al., 2003, Jang et al., 2008
  salt sensitivity: salt sensitive

Reference: publication PMC2643122 (Molecular Microbiology, 2008)
